Laboratory results published in ChEMBL document CHEMBL1131023, “Identification of a dihydropyridine as a potent alpha1a adrenoceptor-selective antagonist that inhibits phenylephrine-induced contraction of the human prostate” (J Med Chem, 1998).

Legend:
[1] = molecular target: T1, Alpha-1D adrenergic receptor (Homo sapiens, UniProt P25100); experiment: Binding affinity determined by displacement of [3H]prazosin from alpha-1D adrenergic receptor
T1 sequence (P25100 whole entry): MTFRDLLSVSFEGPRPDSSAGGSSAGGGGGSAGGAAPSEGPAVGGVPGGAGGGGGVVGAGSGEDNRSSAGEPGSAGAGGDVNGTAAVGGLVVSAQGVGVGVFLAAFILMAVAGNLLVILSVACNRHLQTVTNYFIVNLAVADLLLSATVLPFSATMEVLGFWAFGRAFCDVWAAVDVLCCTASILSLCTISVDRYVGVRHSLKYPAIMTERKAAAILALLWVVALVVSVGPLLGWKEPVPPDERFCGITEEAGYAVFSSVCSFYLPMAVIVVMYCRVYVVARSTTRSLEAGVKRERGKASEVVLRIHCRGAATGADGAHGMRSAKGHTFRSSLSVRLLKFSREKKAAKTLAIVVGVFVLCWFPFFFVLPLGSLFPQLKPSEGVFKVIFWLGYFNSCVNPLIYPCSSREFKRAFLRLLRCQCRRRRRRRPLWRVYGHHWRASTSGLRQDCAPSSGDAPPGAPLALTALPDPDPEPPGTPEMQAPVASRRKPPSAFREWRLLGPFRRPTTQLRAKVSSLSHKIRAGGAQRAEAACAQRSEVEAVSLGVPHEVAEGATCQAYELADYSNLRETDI
Procedure, shortened: (§1)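 Radioligand displacement binding at the cloned receptor, incubated for 30 min.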

[2] = molecular target: T2, Alpha-2A adrenergic receptor (Homo sapiens, UniProt P08913); experiment: Binding affinity determined by displacement of [3H]rauwolscine from alpha-2A adrenergic receptor; procedure, shortened: as §1
T2 sequence (P08913 whole entry): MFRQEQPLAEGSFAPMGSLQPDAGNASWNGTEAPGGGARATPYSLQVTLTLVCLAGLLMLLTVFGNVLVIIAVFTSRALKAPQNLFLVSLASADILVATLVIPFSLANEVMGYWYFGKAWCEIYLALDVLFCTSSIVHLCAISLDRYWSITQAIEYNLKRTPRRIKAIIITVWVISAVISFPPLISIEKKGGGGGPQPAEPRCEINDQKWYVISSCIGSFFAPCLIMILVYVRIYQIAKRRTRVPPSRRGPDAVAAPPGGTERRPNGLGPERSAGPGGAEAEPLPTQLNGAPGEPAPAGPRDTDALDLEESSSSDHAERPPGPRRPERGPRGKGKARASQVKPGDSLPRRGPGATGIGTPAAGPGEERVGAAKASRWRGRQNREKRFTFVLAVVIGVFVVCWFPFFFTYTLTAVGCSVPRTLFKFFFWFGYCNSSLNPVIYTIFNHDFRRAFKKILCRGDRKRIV

[3] = molecular target: T3, Alpha-1A adrenergic receptor (Homo sapiens, UniProt P35348); experiment: Binding affinity determined by displacement of [3H]prazosin from alpha-1A adrenergic receptor
T3 sequence (P35348 whole entry): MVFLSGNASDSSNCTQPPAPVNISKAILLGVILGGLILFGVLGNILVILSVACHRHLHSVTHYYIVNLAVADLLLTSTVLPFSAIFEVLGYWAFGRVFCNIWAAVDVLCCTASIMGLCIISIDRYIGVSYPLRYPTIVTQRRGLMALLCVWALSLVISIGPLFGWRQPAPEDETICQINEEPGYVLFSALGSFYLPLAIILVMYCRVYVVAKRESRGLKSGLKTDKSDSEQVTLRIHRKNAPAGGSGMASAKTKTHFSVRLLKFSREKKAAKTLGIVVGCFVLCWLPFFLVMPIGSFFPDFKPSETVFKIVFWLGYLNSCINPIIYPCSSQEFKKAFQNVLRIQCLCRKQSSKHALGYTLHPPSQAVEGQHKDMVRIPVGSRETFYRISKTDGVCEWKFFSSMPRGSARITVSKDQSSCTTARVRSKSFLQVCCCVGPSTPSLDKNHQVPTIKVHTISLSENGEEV

[4] = molecular target: T4, Alpha-2B adrenergic receptor (Homo sapiens, UniProt P18089); experiment: Binding affinity determined by displacement of [3H]rauwolscine from alpha-2B adrenergic receptor
T4 sequence (P18089 whole entry): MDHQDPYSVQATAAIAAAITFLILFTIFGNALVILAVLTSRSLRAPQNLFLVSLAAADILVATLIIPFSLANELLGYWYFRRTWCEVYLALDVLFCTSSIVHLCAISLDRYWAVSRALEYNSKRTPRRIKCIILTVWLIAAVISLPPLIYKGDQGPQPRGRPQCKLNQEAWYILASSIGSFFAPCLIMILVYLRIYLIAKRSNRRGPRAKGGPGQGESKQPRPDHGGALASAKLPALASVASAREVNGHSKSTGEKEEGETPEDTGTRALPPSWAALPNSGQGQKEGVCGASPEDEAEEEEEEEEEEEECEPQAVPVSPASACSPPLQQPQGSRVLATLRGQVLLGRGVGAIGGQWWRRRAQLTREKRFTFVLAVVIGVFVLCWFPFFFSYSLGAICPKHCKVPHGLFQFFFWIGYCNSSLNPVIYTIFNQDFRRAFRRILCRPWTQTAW

[5] = molecular target: T5, Alpha-1B adrenergic receptor (Homo sapiens, UniProt P35368); experiment: Binding affinity determined by displacement of [3H]prazosin from alpha-1B adrenergic receptor
T5 sequence (P35368 whole entry): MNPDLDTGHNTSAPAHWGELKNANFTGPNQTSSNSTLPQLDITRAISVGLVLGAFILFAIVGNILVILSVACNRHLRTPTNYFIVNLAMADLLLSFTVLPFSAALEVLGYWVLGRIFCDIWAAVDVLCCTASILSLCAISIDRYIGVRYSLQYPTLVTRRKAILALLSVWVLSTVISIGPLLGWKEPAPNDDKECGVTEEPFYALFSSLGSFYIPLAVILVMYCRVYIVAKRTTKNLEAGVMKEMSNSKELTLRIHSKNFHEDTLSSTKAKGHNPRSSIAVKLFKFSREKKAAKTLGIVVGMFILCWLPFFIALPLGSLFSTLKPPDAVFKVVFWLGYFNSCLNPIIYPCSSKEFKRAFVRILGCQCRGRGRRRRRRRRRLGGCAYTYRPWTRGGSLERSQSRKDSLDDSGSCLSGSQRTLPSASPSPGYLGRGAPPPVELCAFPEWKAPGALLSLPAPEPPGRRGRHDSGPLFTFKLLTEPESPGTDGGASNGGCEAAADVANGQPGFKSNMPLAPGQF

[6] = molecular target: T6, Alpha-2C adrenergic receptor (Homo sapiens, UniProt P18825); experiment: Binding affinity assayed by displacement of [3H]rauwolscine from human alpha-2C adrenergic receptor; procedure, shortened: as §1
T6 sequence (P18825 whole entry): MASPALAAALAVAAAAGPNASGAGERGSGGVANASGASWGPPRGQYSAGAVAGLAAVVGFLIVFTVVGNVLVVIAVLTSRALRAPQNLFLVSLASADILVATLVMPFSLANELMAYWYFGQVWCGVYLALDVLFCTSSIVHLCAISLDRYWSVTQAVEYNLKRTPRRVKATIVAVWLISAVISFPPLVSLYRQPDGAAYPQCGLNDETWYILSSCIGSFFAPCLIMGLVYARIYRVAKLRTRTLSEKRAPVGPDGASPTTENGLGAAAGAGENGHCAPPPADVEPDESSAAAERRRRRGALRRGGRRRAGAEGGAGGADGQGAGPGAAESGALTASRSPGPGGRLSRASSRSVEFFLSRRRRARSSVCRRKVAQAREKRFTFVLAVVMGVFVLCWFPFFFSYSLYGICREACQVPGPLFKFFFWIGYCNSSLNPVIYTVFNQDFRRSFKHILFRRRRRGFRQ

[7] = molecular target: Voltage-gated L-type calcium channel (Rattus norvegicus, UniProt P22002+Q02485+P27732); experiment: Binding affinity at the L-type [Ca2+] channel from rat brain homogenate by [3H]nitrendipine displacement.; type: tissue-based

SMILES	Ki [1] [nM]	Ki [2] [nM]	Ki [3] [nM]	Ki [4] [nM]	Ki [5] [nM]	Ki [6] [nM]	Log Ki [7]
CO/C(O)=C1\C(C)=NC(C)=C(C(=O)NCCCCN2CCC(c3ccccc3)(c3ccccc3)CC2)C1c1ccc([N+](=O)[O-])cc1 (stereo not drawn)	331	646	14.8	372	135	282	< -6
CC1=C(C(N)=O)C(c2ccc3c(c2)OCO3)C(C(=O)NCCCN2CCC(c3ccccc3)(c3ccccc3)CC2)=C(C)N1 (stereo not drawn)	1150	501	8.71	204	1170	724	< -6
CO/C(O)=C1\C(C)=NC(C)=C(C(=O)NCCCN2CCC(c3ccccc3)(c3ccccc3)CC2)C1c1ccc(C)cc1 (stereo not drawn)	316	1290	1.38	912	269	417	< -6
CO/C(O)=C1\C(C)=NC(C)=C(C(=O)NCCCN2CCC(c3ccccc3)(c3ccccc3)CC2)C1c1ccc(Cl)c(Cl)c1 (stereo not drawn)	324	912	1.86	1260	115	158	< -6
CC1=C(C#N)C(c2ccc([N+](=O)[O-])cc2)C(C(=O)NCCCN2CCC(c3ccccc3)(c3ccccc3)CC2)=C(C)N1 (stereo not drawn)	437	631	56.2	832	166	479	< -6
CC(=O)C1=C(C)NC(C)=C(C(=O)NCCCN2CCC(c3ccccc3)(c3ccccc3)CC2)C1c1ccc2c(c1)OCO2 (stereo not drawn)	457	955	8.91	380	380	407	< -6
CO/C(O)=C1\C(C)=NC(C)=C(C(=O)NCCCN2CCC(c3ccccc3)CC2)C1c1ccc([N+](=O)[O-])cc1 (stereo not drawn)	66.1	275	0.229	219	13.5	81.3	< -6
CO/C(O)=C1\C(C)=NC(C)=C(C(=O)NCCCN2CCC(c3ccccc3)(c3ccccc3)CC2)C1c1ccc2c(c1)OCO2 (stereo not drawn)	302	1120	1.12	871	224	575	< -6
CO/C(O)=C1\C(C)=NC(C)=C(C(=O)NCCCN2CCC(c3ccccc3)(c3ccccc3)CC2)C1c1ccc2ccccc2c1 (stereo not drawn)	741	1580	36.3	891	138	631	-6.43
